Measured values collected from several papers.
Protocols differ between the studies behind these lines.
TNKS: Poly [ADP-ribose] polymerase tankyrase-1 (TNKS, Homo sapiens, UniProt O95271)
NTRK3: NT-3 growth factor receptor (NTRK3, Homo sapiens, UniProt Q16288)

| Compound | target | assay | system | setting | inhibition |
| --- | --- | --- | --- | --- | --- |
| C[C@H]1C[C@@H](N2C(=N)N[C@](C)(c3cccc(Nc4ccc(C5CC5)nc4)c3Cl)CC2=O)CCO1 | Cathepsin E (CTSE, Homo sapiens, UniProt P14091) | enzyme activity, inhibitor | – | 10 µM | 86% |
| COC(=O)[C@@]12Oc3c(c(O)cc4c3[C@@H]3C=C[C@]5(C4)C(=C(O)c4c(O)cc(C)cc4[C@@H]5OC(C)=O)C3=O)C(O)=C1C(=O)C=C[C@@H]2O | PSMB6/PSMB5/PSMB7 (Homo sapiens, UniProt P28072+P28074+Q99436) | enzyme activity in cells, inhibitor | MCF7 | 20 µg/mL | 13% |
| CC(=O)c1nn(CC(=O)N2C[C@H](F)C[C@H]2C(=O)Nc2cccc(Br)n2)c2ccc(-c3cnc(C)nc3)cc12 | Dipeptidyl peptidase 4 (DPP4, Homo sapiens, UniProt P27487) | enzyme activity, inhibitor | – | 10 µM | -1% |
| Cc1ccc(C)c(NC(=O)CSc2nnc(Cc3cc(=O)[nH]c(=O)[nH]3)n2-c2ccc(Cl)cc2)c1 | TNKS | enzyme activity, inhibitor | – | 0.1 µM | 3% |
| CC1=C(/C=C/C(C)=C/C=C/C(C)=C/CO)C(C)(C)CCC1 | Prothrombin (Rattus norvegicus, UniProt P18292) | enzyme activity, inhibitor | – | 200 µg/mL | 46% |
| O=C(Nc1ccc(OC(F)(F)F)cc1)Nc1cccc(C(=O)Nc2ccc3[nH]ncc3c2)c1 | NTRK3 | enzyme activity, inhibitor, FRET | – | 1 µM | 17.3% |
| OCc1cc(C(O)CNCCCCCCOCCCCc2ccccc2)ccc1O (stereo not drawn) | C-X-C chemokine receptor type 4 (CXCR4, Homo sapiens, UniProt P61073) | calcium signal, antagonist | U87.CD4.CXCR4 | 4 µM | 11% |
| CCN(c1cc(C#CCN2CCOCC2)cc(C(=O)NCc2c(C)cc(C)[nH]c2=O)c1C)[C@H]1CC[C@H](N(C)CCOC)CC1 | Histone-lysine N-methyltransferase SMYD3 (SMYD3, Homo sapiens, UniProt Q9H7B4) | enzyme activity, inhibitor | – | 1 µM | 13% |
| O=C(Nc1ccc2[nH]ncc2c1)c1cccc(NC(=S)Nc2ccc(C(F)(F)F)cc2)c1 | NTRK3 | enzyme activity, inhibitor, FRET | – | 1 µM | 17.3% |
| CN(C)C1CCN(CC#Cc2nn(C3CCCC3)c3nc(NCc4ccccc4)ncc23)C1 (stereo not drawn) | RAC-alpha serine/threonine-protein kinase (AKT1, Homo sapiens, UniProt P31749) | enzyme activity, inhibitor, FRET | – | 1 µM | 5% |
| Ic1cccc2cnccc12 | TNKS | enzyme activity, inhibitor | – | 10 µM | 7% |
| CNC(=O)c1cc(Oc2ccc(NC(=O)Nc3ccc(Cl)c(C(F)(F)F)c3)cc2)ccn1 | Dual specificity mitogen-activated protein kinase kinase 7 (MAP2K7, Homo sapiens, UniProt O14733) | enzyme activity, inhibitor | – | 0.3 µM | 9% |
